Data set [1] can be described thus: Inhibition of bovine pancreas chymotrypsin using Suc-AAPF-AMC as substrate measured for 30 mins by fluorescence assay. More on the design: species or system Bos taurus. An outline of the steps: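 Inhibitor added from DMSO stock; substrate added last and AMC fluorescence read immediately. Ki = 1/slope × 1/(1+[S]/Km), from V0/Vi−1 plotted against [I].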
Data set [2] is described as follows: Selectivity ratio of Ki for bovine pancreas chymotrypsin to Ki for human seminal fluid PSA.
Data set [3] concerns Mus musculus. Description: Toxicity in nude mouse xenografted with human LNCAP cells expressing PSA assessed as body weight loss at 10 mg/kg, iv qd measured 5 days/week for 3 weeks. The settings on record: in vivo. Further details: dose 10 mg/kg, route intravenous. Type of data set: organism-based. An outline of the steps:
(§1)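 Nude male mice (n = 10 per group) carrying subcutaneous PSA-producing LNCaP xenografts. Dosed 10 mg/kg iv once daily for three cycles of five consecutive days, compound in sterile saline; controls untreated. Tumor measured by caliper, volume = L × W × H × […]. Tumor size and body weight recorded twice per week.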

Data set [4] deals with Mus musculus. Kind of data set: Inhibition of free PSA level in nude mouse serum xenografted with human LNCAP cells at 10 mg/kg, iv qd administered 5 days/week for 3 weeks measured 24 hrs post last dose by ELISA relative to control. In kind it is functional. In short, it runs like this: (§2)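 LNCaP xenograft-bearing nude mice dosed 10 mg/kg iv (sterile saline) once daily, five consecutive days/week for three courses; controls untreated. Serum free and total PSA measured by ELISA 24 h after the last dose, also expressed per g tumor.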

The subject of data set [5] is LNCaP. Description: Antitumor activity against human LNCAP cells expressing PSA xenografted in nude mouse assessed as tumor incident at 10 mg/kg, iv qd administered 5 days/week for 3 weeks measured after 3 weeks. Type of data set: functional, organism-based. More on the design: dose 10 mg/kg. In short, it runs like this: as §1
For data set [6], the system named is Mus musculus. Kind of data set: Inhibition of total PSA level in nude mouse serum xenografted with human LNCAP cells at 10 mg/kg, iv qd administered 5 days/week for 3 weeks measured 24 hrs post last dose by ELISA relative to control. Type of data set: functional. In short, it runs like this: as §2
The subject of data set [7] is LNCaP. Description: Antitumor activity against human LNCAP cells expressing PSA xenografted in nude mouse assessed as delay in tumor growth at 10 mg/kg, iv qd administered 5 days/week for 3 weeks measured after 2 weeks. In kind it is functional, organism-based. Further details: dose 10 mg/kg. In short, it runs like this: as §1
Data set [8] is described as follows: Half life in ip dosed mouse. Type of data set: ADME, organism-based. To be noted: in vivo. An outline of the steps:
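Four animals sacrificed per time point; plasma counts per second normalised to starting counts.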

The target of data set [9] is T1, Prostate-specific antigen (Homo sapiens, UniProt P07288).
T1 sequence (P07288 whole entry): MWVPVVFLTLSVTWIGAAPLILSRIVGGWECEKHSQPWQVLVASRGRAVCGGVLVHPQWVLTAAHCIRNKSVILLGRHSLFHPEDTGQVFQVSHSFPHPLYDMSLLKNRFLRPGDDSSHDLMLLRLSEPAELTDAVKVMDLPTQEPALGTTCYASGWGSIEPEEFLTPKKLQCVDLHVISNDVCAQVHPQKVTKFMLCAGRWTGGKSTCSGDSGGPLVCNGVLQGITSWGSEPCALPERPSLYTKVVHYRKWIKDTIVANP
Description: Inhibition of PSA (unknown origin) using Mu-SRKSQQY-AMC as substrate by fluorescence assay. In short, it runs like this:
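Inhibitor added from DMSO stock. AMC fluorescence (ex 370, em 465 nm) followed over 30 min in triplicate. Ki = 1/slope × 1/(1+[S]/Km), from V0/Vi−1 plotted against [I].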

A short description of data set [10]: Selectivity ratio of Ki for human seminal fluid PSA to Ki for bovine pancreas chymotrypsin.
Data set [11] has as its target T1, Prostate-specific antigen. Kind of data set: Inhibition of PSA (unknown origin).
The subject of a further data set is Liver. Description: Biodistribution in nude mouse liver xenografted with human LNCAP cells expressing PSA at 230 to 580 uCi after 2 hrs by gamma counting analysis. In kind it is ADME, organism-based. To be noted: in vivo. An outline of the steps: (§3)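 Single mice sacrificed at 2, 4 and 6 h (or 2 and 4 h). Liver, kidney, heart, brain, muscle and tumor weighed and gamma-counted. Counts corrected for background and decay; %ID/g calculated against 0.01 mL of dosing solution.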

Data set [12] concerns Mus musculus. Description: Biodistribution in tumor of nude mouse xenografted with human LNCAP cells expressing PSA at 230 to 580 uCi after 3 to 4 hrs by gamma counting analysis. In kind it is ADME, organism-based, Neoplasm. The settings on record: in vivo. An outline of the steps: as §3
The subject of another data set is Kidney. Description: Biodistribution in nude mouse kidney xenografted with human LNCAP cells expressing PSA at 230 to 580 uCi after 2 hrs by gamma counting analysis. In kind it is ADME, organism-based. To be noted: in vivo. In short, it runs like this:
as §3

The structures appear in SMILES notation. pIC50, pKi: −log10 of the molar value. Activity calls are given as the source filed them. No cut-off for these calls is given here. Non-standard residues stand in square brackets, D forms with d. Residues, ends and D or L forms follow the SMILES beside them. *: point of attachment. X4 = CC1(C)[C@@H]2C[C@H]1[C@]1(C)OB([C@@H](CCCBr)N*)O[C@@H]1C2; dboroNva(5-Br) = OB(O)[C@@H](CCCBr)N*; dboroPhe = OB(O)[C@@H](Cc1ccccc1)N*; Benzoyl(4-I) = O=C(c1ccc(I)cc1)*; X2 = CC(C)C[C@@H](N*)B(O)O; Nle = CCCC[C@H](N)C(=O)O; Cbz = O=C(OCc1ccccc1)*; Ahx = NCCCCCC(=O)O

`CCCC[C@H](NC(=O)[C@H](CCC(N)=O)NC(=O)[C@H](CO)NC(=O)[C@H](CO)NC(=O)CCCCCN)C(=O)N[C@H](CC(C)C)B(O)O` (H-[Ahx]SSQ[Nle]-X2) had a pKi in [1] of 6.86. In addition, the Ratio Ki in [2] is 3.2.

For `CCCC[C@H](NC(=O)[C@H](CCC(N)=O)NC(=O)[C@H](CO)NC(=O)[C@H](Cc1ccccc1)NC(=O)CCCCCN)C(=O)N[C@H](CCCBr)B(O)O` (H-[Ahx]FSQ[Nle]-{dboroNva(5-Br)}), the Activity result with Mus musculus [3] is listed as “Non-toxic”. Further, the inhibition in vivo at 10 mg/kg in the data set on Mus musculus [4] came to 23%; in the data set with Mus musculus [6], 40%. In addition, the pKi in data set [1] is 6.24. Also, in [2], the Ratio Ki turned out to be 8.03. Moreover, the result in the data set with LNCaP [5] was inactive. Besides, the outcome with LNCaP [7] was Active.

For `CCCC[C@H](NC(=O)[C@H](CCC(N)=O)NC(=O)[C@H](CO)NC(=O)C[C@H](Cc1ccc2ccccc2c1)NC(=O)CCCCCN)C(=O)N[C@H](CCCBr)B(O)O`, in data set [1], the pKi was 6.30. Further, the Ratio Ki in data set [2] was found to be 4.94.

`CCCC[C@H](NC(=O)[C@H](CCC(N)=O)NC(=O)[C@H](CO)NC(=O)CCCCCN)C(=O)N[C@H](Cc1ccccc1)B(O)O` showed a pKi in data set [1] of 8.42. Moreover, in [2], the Ratio Ki was 0.17.

For `CCCC[C@H](NC(=O)[C@H](CCC(N)=O)NC(=O)[C@H](CO)NC(=O)[C@H](CO)NC(=O)CCCCCNC(=O)c1ccc([125I])cc1)C(=O)N[C@H](CCCBr)B(O)O`, in data set [8], the half-life stood at 0.2 h.

As to `CCCC[C@H](NC(=O)[C@H](CCC(N)=O)NC(=O)[C@H](CO)NC(=O)CCCCCN)C(=O)N[C@H](CCCBr)B(O)O`, the pKi in data set [1] is 6.60. In addition, the Ratio Ki in data set [2] was 0.83.

The compound `CC(C)C[C@H](NC(=O)[C@H](CCCCN)NC(=O)[C@H](CO)NC(=O)[C@@H](N)CO)C(=O)N[C@H](C=O)CCC(N)=O` (H-SSKLQ-aldehyde) gave a pKi in data set [9] of 4.35.

For the compound `CCCC[C@H](NC(=O)[C@H](CCC(N)=O)NC(=O)[C@H](CO)NC(=O)[C@H](Cc1ccccc1)NC(=O)CCCCCN)C(=O)N[C@H](Cc1ccccc1)B(O)O` (H-[Ahx]FSQ[Nle]-dboroPhe), in data set [1], the negative logarithm of the Ki (pKi) is 9.87. Further, the Ratio Ki was 0.002 in data set [2] and 450 in data set [10].

`CCCC[C@H](NC(=O)[C@H](CCCCN)NC(=O)[C@H](CO)NC(=O)[C@H](CO)NC(=O)OCc1ccccc1)C(=O)N[C@H](Cc1ccccc1)B(O)O` (Cbz-SSK[Nle]-dboroPhe) showed a negative-log Ki (pKi) in [1] of 7.74. In data set [2], the Ratio Ki amounted to 0.11.

The compound `O=C(OCc1ccccc1)c1cccc(CC(=O)N2C(=O)[C@@H](Cc3ccc(O)cc3)[C@H]2C(=O)OCc2ccccc2)c1` gave a pIC50 in [11] of 6.65.

In data set [1], `CCCC[C@H](NC(=O)[C@H](CCCCN)NC(=O)[C@H](CO)NC(=O)[C@H](CO)NC(=O)OCc1ccccc1)C(=O)N[C@H](CCCBr)B(O)O` (Cbz-SSK[Nle]-{dboroNva(5-Br)}) had a pKi of 6.71. Moreover, the Ratio Ki in data set [2] was 8.13.

The compound `CCCC[C@H](NC(=O)[C@H](CCC(N)=O)NC(=O)[C@H](CO)NC(=O)[C@H](C)NC(=O)CCCCCN)C(=O)N[C@H](CCCBr)B(O)O` (H-[Ahx]ASQ[Nle]-{dboroNva(5-Br)}) showed a pKi in [1] of 6.78. The Ratio Ki in data set [2] stood at 3.18.

Consider `CCCC[C@H](NC(=O)[C@H](CCC(N)=O)NC(=O)[C@H](CO)NC(=O)[C@H](Cc1ccccc1)NC(=O)CCCCCNC(=O)c1ccc([125I])cc1)C(=O)N[C@H](CCCBr)B(O)O`, for which the Drug uptake result in the data set with Liver, in the data set on Mus musculus [12] and in the data set with Kidney was “Active” throughout.

With `CCCC[C@H](NC(=O)[C@H](CCC(N)=O)NC(=O)[C@H](CO)NC(=O)[C@H](Cc1ccccc1)NC(=O)CCCCCN)C(=O)N[C@H](CCCBr)B1O[C@@H]2C[C@H]3C[C@H](C3(C)C)[C@]2(C)O1` (H-[Ahx]FSQ[Nle]-X4), the pKi in data set [1] was 6.30. Besides, the Ratio Ki in data set [2] came out at 6.77.

In turn, `CCCC[C@H](NC(=O)[C@H](CCC(N)=O)NC(=O)[C@H](CO)NC(=O)C[C@H](Cc1ccc2ccccc2c1)NC(=O)CCCCCN)C(=O)N[C@H](Cc1ccccc1)B(O)O` had a pKi in data set [1] of 8.14. Moreover, in data set [2], the Ratio Ki was determined as 0.03.

In data set [1], `CCCC[C@H](NC(=O)[C@H](CCC(N)=O)NC(=O)[C@H](CO)NC(=O)[C@H](C)NC(=O)CCCCCN)C(=O)N[C@H](Cc1ccccc1)B(O)O` (H-[Ahx]ASQ[Nle]-dboroPhe) showed a pKi of 7.44. In data set [2], the Ratio Ki came out at 0.12.

`CCCC[C@H](NC(=O)[C@H](CCC(N)=O)NC(=O)[C@H](CO)NC(=O)C[C@H](Cc1ccc2ccccc2c1)NC(=O)CCCCCNC(=O)c1ccc([125I])cc1)C(=O)N[C@H](Cc1ccccc1)B(O)O`: the Drug uptake entry in the data set on Liver, with Mus musculus [12] and in the data set on Kidney was “Active” each time. Further, in [8], the half-life was 2.7 h.

With `CCCC[C@H](NC(=O)[C@H](CCC(N)=O)NC(=O)[C@H](CO)NC(=O)[C@H](Cc1ccccc1)NC(=O)CCCCCNC(=O)c1ccc([125I])cc1)C(=O)N[C@H](CCCBr)B1O[C@@H]2C[C@H]3C[C@H](C3(C)C)[C@]2(C)O1`, the Drug uptake entry in the data set on Liver, in the data set with Mus musculus [12] and in the data set with Kidney was “Active” in each case.

The compound `CCCC[C@H](NC(=O)[C@H](CCC(N)=O)NC(=O)[C@H](CO)NC(=O)[C@H](Cc1ccccc1)NC(=O)CCCCCNC(=O)c1ccc(I)cc1)C(=O)N[C@H](CCCBr)B(O)O` ({Benzoyl(4-I)-Ahx}-FSQ[Nle]-{dboroNva(5-Br)}) showed a pKi in [1] of 6.19. For the same compound, in data set [2], the Ratio Ki stood at 10.1.
